Test results taken from ChEMBL document CHEMBL1147105, “In vitro and in vivo activities of PD 0305970 and PD 0326448, new bacterial gyrase/topoisomerase inhibitors with potent antibacterial activities versus multidrug-resistant gram-positive and fastidious organism groups” (2007).
≈ marks a conversion by molar mass, not a printed value.

Columns and labels:
Type in all cases: functional
Enterococcus faecalis [1] = assay: Antibacterial activity against VanB-resistant Enterococcus faecalis
Procedure, shortened: (§1)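 Broth microdilution MIC per CLSI guidelines, incubated at 35°C. Cation-adjusted Mueller-Hinton broth for nonfastidious organisms and staphylococci. Streptococci tested in the same broth with 3% lysed horse blood. Anaerobes tested in supplemented Brucella broth inside an anaerobe chamber (5% CO2, 5% H2, 90% N2), read after 48 h. Strains were mainly recent clinical isolates with confirmed identity.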

Enterococcus faecium = assay: Antibacterial activity against VanB-resistant Enterococcus faecium; procedure, shortened: as §1
Corynebacterium jeikeium = assay: Antibacterial activity against Corynebacterium jeikeium
Procedure, shortened: (§2)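 Broth microdilution MIC following CLSI guidelines, in cation-adjusted Mueller-Hinton broth containing 3% lysed horse blood, incubated at 35°C. Clinical isolates with identity confirmed. Reported as MIC range, MIC50 and MIC90.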

Corynebacterium sp. = assay: Antibacterial activity against Corynebacterium sp.; procedure, shortened: as §2
Haemophilus influenzae [2] = assay: Antibacterial activity against beta-lactamase negative Haemophilus influenzae
Procedure, shortened: (§3)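 Broth microdilution MIC following CLSI guidelines, in Haemophilus test medium at 35°C.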

Haemophilus influenzae [3] = assay: Antibacterial activity against beta-lactamase positive Haemophilus influenzae; procedure, shortened: as §3
Legionella pneumophila = assay: Antibacterial activity against Legionella pneumophila
Procedure, shortened: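 Broth microdilution MIC per CLSI guidelines, run in buffered yeast extract α-ketoglutarate broth at 35°C and read after 48 h.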

Citrobacter koseri = assay: Antibacterial activity against Citrobacter diversus
Procedure, shortened: (§4)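 Broth microdilution MIC following CLSI guidelines, in cation-adjusted Mueller-Hinton broth, incubated at 35°C. Recent clinical isolates and reference strains, with identity confirmed by automated and standard microbiological methods. Results reported as MIC range, MIC50 and MIC90.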

Citrobacter freundii = assay: Antibacterial activity against Citrobacter freundii; procedure, shortened: as §4
Enterobacter cloacae = assay: Antibacterial activity against Enterobacter cloacae; procedure, shortened: as §4
Escherichia coli = assay: Antibacterial activity against Escherichia coli; procedure, shortened: as §4
Klebsiella oxytoca = assay: Antibacterial activity against Klebsiella oxytoca; procedure, shortened: as §4
Morganella morganii = assay: Antibacterial activity against Morganella morganii; procedure, shortened: as §4
Proteus mirabilis = assay: Antibacterial activity against Proteus mirabilis; procedure, shortened: as §4
Shigella dysenteriae = assay: Antibacterial activity against Shigella dysenteriae
Acinetobacter sp. = assay: Antibacterial activity against Acinetobacter sp.; procedure, shortened: as §4
Burkholderia cepacia = assay: Antibacterial activity against Burkholderia cepacia; procedure, shortened: as §4
Pseudomonas aeruginosa = assay: Antibacterial activity against Pseudomonas aeruginosa; procedure, shortened: as §4
Fusobacterium sp. = assay: Antibacterial activity against Fusobacterium sp.
Procedure, shortened: (§5)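 Anaerobic broth microdilution MIC following CLSI guidelines, in supplemented Brucella broth. Run in an anaerobe chamber under 5% CO2, 5% H2 and 90% N2 at 35°C, and read after 48 h. Reported as MIC range, MIC50 and MIC90.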

[4] = test system: Peptoniphilus asaccharolyticus; assay: Antibacterial activity against Peptostreptococcus asaccharolyticus; procedure, shortened: as §5
Finegoldia magna = assay: Antibacterial activity against Peptostreptococcus magnus; procedure, shortened: as §5
Streptococcus pyogenes = assay: Antibacterial activity against Streptococcus pyogenes
Procedure, shortened: (§6)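 Broth microdilution MIC following CLSI guidelines, in cation-adjusted Mueller-Hinton broth with 3% lysed horse blood. Plates incubated at 35°C. Clinical isolates and reference strains, with identity confirmed by standard microbiological methods.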

Fusobacterium nucleatum = assay: Antibacterial activity against Fusobacterium nucleatum; procedure, shortened: as §5
[5] = test system: Bacteroides thetaiotaomicron; assay: Antibacterial activity against Bacteroides thetaiotaomicron; procedure, shortened: as §5
Bacteroides ovatus = assay: Antibacterial activity against Bacteroides ovatus; procedure, shortened: as §5
Staphylococcus aureus [6] = assay: Antibacterial activity against oxacillin-susceptible Staphylococcus aureus
Procedure, shortened: (§7)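 MIC by CLSI broth microdilution for nonfastidious organisms, in cation-adjusted Mueller-Hinton broth incubated at 35°C.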

Staphylococcus aureus [7] = assay: Antibacterial activity against oxacillin-resistant Staphylococcus aureus; procedure, shortened: as §1
Staphylococcus aureus [8] = assay: Antibacterial activity against oxacillin and levofloxacin-resistant Staphylococcus aureus; procedure, shortened: as §1
Staphylococcus aureus [9] = assay: Antibacterial activity against vancomycin-intermediate Staphylococcus aureus; procedure, shortened: as §1
[10] = test system: Staphylococcus epidermidis; assay: Antibacterial activity against oxacillin-susceptible Staphylococcus epidermidis; procedure, shortened: as §7
[11] = test system: Staphylococcus epidermidis; assay: Antibacterial activity against oxacillin-resistant Staphylococcus epidermidis; procedure, shortened: as §1
[12] = test system: Staphylococcus haemolyticus; assay: Antibacterial activity against Staphylococcus haemolyticus; procedure, shortened: as §2
[13] = test system: Staphylococcus saprophyticus; assay: Antibacterial activity against Staphylococcus saprophyticus; procedure, shortened: as §4
Staphylococcus warneri = assay: Antibacterial activity against Staphylococcus warneri; procedure, shortened: as §4
Streptococcus agalactiae = assay: Antibacterial activity against Streptococcus agalactiae; procedure, shortened: as §2
Streptococcus equinus = assay: Antibacterial activity against Streptococcus bovis; procedure, shortened: as §6
Streptococcus pneumoniae [14] = assay: Antibacterial activity against penicillin-susceptible Streptococcus pneumoniae; procedure, shortened: as §1
Streptococcus pneumoniae [15] = assay: Antibacterial activity against penicillin-resistant Streptococcus pneumoniae; procedure, shortened: as §1
Enterococcus faecalis [16] = assay: Antibacterial activity against Enterococcus faecalis; procedure, shortened: as §1
Enterococcus faecalis [17] = assay: Antibacterial activity against VanA-resistant Enterococcus faecalis; procedure, shortened: as §1
Prevotella buccae = assay: Antibacterial activity against Prevotella buccae; settings: Segatella buccae; procedure, shortened: as §5
Prevotella corporis = assay: Antibacterial activity against Prevotella corporis; procedure, shortened: as §5
Hoylesella oralis = assay: Antibacterial activity against Prevotella oralis; procedure, shortened: as §5
Neisseria meningitidis = assay: Antibacterial activity against Neisseria meningitidis
Procedure, shortened: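 MIC by broth microdilution in gonococcal broth, incubated at 35°C in 5% CO2. Reported as MIC range, MIC50 and MIC90.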

Streptococcus salivarius = assay: Antibacterial activity against Streptococcus salivarius; procedure, shortened: as §6
Streptococcus mitis = assay: Antibacterial activity against Streptococcus mitis; procedure, shortened: as §6
Streptococcus viridans = assay: Antibacterial activity against Streptococcus viridans; procedure, shortened: as §6

`Cc1c(N2CC[C@@H]([C@H](C)N)C2)c(F)cc2c(=O)n(N)c(=O)n(C3CC3)c12` showed an MIC50 (Enterococcus faecalis [1]) of 0.25 µg/mL (≈ 0.692 µM), an MIC90 (Enterococcus faecalis [1]) of 0.25 µg/mL (≈ 0.692 µM) and an MIC (Enterococcus faecium) of 0.5 µg/mL (≈ 1.38 µM). For the same molecule, the MIC50 (Corynebacterium jeikeium) was 0.25 µg/mL (≈ 0.692 µM), the MIC90 (Corynebacterium jeikeium) was 0.25 µg/mL (≈ 0.692 µM) and the MIC50 (Corynebacterium sp.) was 0.25 µg/mL (≈ 0.692 µM). For the same molecule, the MIC90 (Corynebacterium sp.) was 0.25 µg/mL (≈ 0.692 µM), the MIC50 (Haemophilus influenzae [2]) was 0.125 µg/mL (≈ 0.346 µM) and the MIC90 (Haemophilus influenzae [2]) was 0.25 µg/mL (≈ 0.692 µM). For the same molecule, the MIC50 (Haemophilus influenzae [3]) was 0.125 µg/mL (≈ 0.346 µM), the MIC90 (Haemophilus influenzae [3]) was 0.25 µg/mL (≈ 0.692 µM) and the MIC50 (Legionella pneumophila) was 0.25 µg/mL (≈ 0.692 µM). It also gave an MIC90 (Legionella pneumophila) of 0.25 µg/mL (≈ 0.692 µM), an MIC50 (Citrobacter koseri) of 1 µg/mL (≈ 2.77 µM) and an MIC90 (Citrobacter koseri) of 4 µg/mL (≈ 11.1 µM). It also gave an MIC50 (Citrobacter freundii) of 4 µg/mL (≈ 11.1 µM), an MIC90 (Citrobacter freundii) of 16 µg/mL (≈ 44.3 µM) and an MIC50 (Enterobacter cloacae) of 1 µg/mL (≈ 2.77 µM). It also gave an MIC90 (Enterobacter cloacae) of 4 µg/mL (≈ 11.1 µM), an MIC50 (Escherichia coli) of 1 µg/mL (≈ 2.77 µM) and an MIC90 (Escherichia coli) of 2 µg/mL (≈ 5.53 µM). The MIC50 (Klebsiella oxytoca) was 1 µg/mL (≈ 2.77 µM), the MIC90 (Klebsiella oxytoca) was 2 µg/mL (≈ 5.53 µM) and the MIC50 (Morganella morganii) was 2 µg/mL (≈ 5.53 µM). For the same molecule, the MIC90 (Morganella morganii) was 8 µg/mL (≈ 22.1 µM), the MIC50 (Proteus mirabilis) was 1 µg/mL (≈ 2.77 µM) and the MIC90 (Proteus mirabilis) was 2 µg/mL (≈ 5.53 µM). For the same molecule, the MIC50 (Shigella dysenteriae) was 0.5 µg/mL (≈ 1.38 µM), the MIC90 (Shigella dysenteriae) was 1 µg/mL (≈ 2.77 µM) and the MIC50 (Acinetobacter sp.) was 1 µg/mL (≈ 2.77 µM). The MIC90 (Acinetobacter sp.) was 8 µg/mL (≈ 22.1 µM), the MIC50 (Burkholderia cepacia) was 32 µg/mL (≈ 88.5 µM) and the MIC90 (Burkholderia cepacia) was 64 µg/mL (≈ 177 µM). The MIC50 (Pseudomonas aeruginosa) was 4 µg/mL (≈ 11.1 µM), the MIC90 (Pseudomonas aeruginosa) was 32 µg/mL (≈ 88.5 µM) and the MIC (Fusobacterium sp.) was 0.06 µg/mL (≈ 0.166 µM). It also gave an MIC [4] of 0.03 µg/mL (≈ 0.083 µM), an MIC (Finegoldia magna) of 0.03 µg/mL (≈ 0.083 µM) and an MIC50 (Streptococcus pyogenes) of 0.03 µg/mL (≈ 0.083 µM). The MIC90 (Streptococcus pyogenes) was 0.03 µg/mL (≈ 0.083 µM), the MIC (Fusobacterium nucleatum) was 0.06 µg/mL (≈ 0.166 µM) and the MIC50 [5] was 4 µg/mL (≈ 11.1 µM). For the same molecule, the MIC90 [5] was 16 µg/mL (≈ 44.3 µM), the MIC50 (Bacteroides ovatus) was 4 µg/mL (≈ 11.1 µM) and the MIC90 (Bacteroides ovatus) was 16 µg/mL (≈ 44.3 µM). For the same molecule, the MIC50 (Staphylococcus aureus [6]) was 0.125 µg/mL (≈ 0.346 µM), the MIC90 (Staphylococcus aureus [6]) was 0.125 µg/mL (≈ 0.346 µM) and the MIC50 (Staphylococcus aureus [7]) was 0.125 µg/mL (≈ 0.346 µM). It also gave an MIC90 (Staphylococcus aureus [7]) of 0.25 µg/mL (≈ 0.692 µM), an MIC50 (Staphylococcus aureus [8]) of 0.25 µg/mL (≈ 0.692 µM) and an MIC90 (Staphylococcus aureus [8]) of 0.5 µg/mL (≈ 1.38 µM). For the same molecule, the MIC (Staphylococcus aureus [9]) was 0.125 µg/mL (≈ 0.346 µM), the MIC [10] was 0.06 µg/mL (≈ 0.166 µM) and the MIC50 [11] was 0.125 µg/mL (≈ 0.346 µM). The MIC90 [11] was 0.125 µg/mL (≈ 0.346 µM), the MIC50 [12] was 0.125 µg/mL (≈ 0.346 µM) and the MIC90 [12] was 0.5 µg/mL (≈ 1.38 µM). For the same molecule, the MIC50 [13] was 0.06 µg/mL (≈ 0.166 µM), the MIC90 [13] was 0.125 µg/mL (≈ 0.346 µM) and the MIC (Staphylococcus warneri) was 0.06 µg/mL (≈ 0.166 µM). It also gave an MIC50 (Streptococcus agalactiae) of 0.03 µg/mL (≈ 0.083 µM), an MIC90 (Streptococcus agalactiae) of 0.03 µg/mL (≈ 0.083 µM) and an MIC50 (Streptococcus equinus) of 0.03 µg/mL (≈ 0.083 µM). It also gave an MIC90 (Streptococcus equinus) of 0.03 µg/mL (≈ 0.083 µM), an MIC50 (Streptococcus pneumoniae [14]) of 0.03 µg/mL (≈ 0.083 µM) and an MIC90 (Streptococcus pneumoniae [14]) of 0.03 µg/mL (≈ 0.083 µM). The MIC50 (Streptococcus pneumoniae [15]) was 0.03 µg/mL (≈ 0.083 µM), the MIC90 (Streptococcus pneumoniae [15]) was 0.03 µg/mL (≈ 0.083 µM) and the MIC50 (Enterococcus faecalis [16]) was 0.125 µg/mL (≈ 0.346 µM). It also gave an MIC90 (Enterococcus faecalis [16]) of 0.25 µg/mL (≈ 0.692 µM), an MIC (Enterococcus faecalis [17]) of 0.125 µg/mL (≈ 0.346 µM) and an MIC50 (Prevotella buccae) of 0.25 µg/mL (≈ 0.692 µM). The MIC90 (Prevotella buccae) was 1 µg/mL (≈ 2.77 µM), the MIC50 (Prevotella corporis) was 0.25 µg/mL (≈ 0.692 µM) and the MIC90 (Prevotella corporis) was 1 µg/mL (≈ 2.77 µM). It also gave an MIC50 (Hoylesella oralis) of 0.25 µg/mL (≈ 0.692 µM), an MIC90 (Hoylesella oralis) of 1 µg/mL (≈ 2.77 µM) and an MIC50 (Neisseria meningitidis) of 0.25 µg/mL (≈ 0.692 µM). The MIC90 (Neisseria meningitidis) was 0.5 µg/mL (≈ 1.38 µM), the MIC50 (Streptococcus salivarius) was 0.03 µg/mL (≈ 0.083 µM) and the MIC90 (Streptococcus salivarius) was 0.03 µg/mL (≈ 0.083 µM). For the same molecule, the MIC50 (Streptococcus mitis) was 0.03 µg/mL (≈ 0.083 µM), the MIC90 (Streptococcus mitis) was 0.03 µg/mL (≈ 0.083 µM) and the MIC50 (Streptococcus viridans) was 0.03 µg/mL (≈ 0.083 µM). For the same molecule, the MIC90 (Streptococcus viridans) was 0.03 µg/mL (≈ 0.083 µM).
